Reference: publication PMC8360185 (Chembiochem, 2021)

System: FKBP12-NLuc or FKBP51-NLuc
Format: cell-based, human
Details: 1 µM Elacridar, 20 nM tracer 2b or 200 nM tracer 2c
How it was run: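 HEK293T cells expressing C-terminal FKBP-NanoLuc fusions were resuspended in Opti-MEM at 4.6×105 (transient) or 1.81×10^6 cells/mL (stable). Tracer was added from an eightfold stock, and test compound in DMSO was 1:2 serially diluted. Plates were incubated 2 h at 37 °C, then 15 min at RT. NanoGlo substrate (1:664) and extracellular NanoLuc inhibitor (1:2000) were added, with donor read at 450 nm and acceptor at 660 nm after 3 min.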

Compound: C=CC[C@@H]1/C=C(\C)C[C@H](C)C[C@H](OC)[C@H]2O[C@@](O)(C(=O)C(=O)N3CCCC[C@H]3C(=O)O[C@H](/C(C)=C/[C@@H]3CC[C@@H](O)[C@H](OC)C3)[C@H](C)[C@@H](O)CC1=O)[C@H](C)C[C@@H]2OC [FK506]
- effect of Elacridar on NanoBRET activity: did not affect

Compound: COc1ccc(CC[C@@H](OC(=O)[C@@H]2CCCCN2C(=O)[C@H](c2cc(OC)c(OC)c(OC)c2)C2CCCCC2)c2cccc(OCCN3CCOCC3)c2)cc1OC [SAFit2]
- effect of Elacridar on NanoBRET activity: did not affect
